High-throughput results as filed in PubChem BioAssay.
A3A deaminase: blocks human APOBEC3A ssDNA deamination; P31941; recombinant A3A, FAM/TAMRA ssDNA deamination fluorescence; inhibition, % at 20 µM; 330,000 compounds, 0.41% hits; AID 493011;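 active means at least 40% inhibition at 20 µM here, with at most 30% in a related deaminase screen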
iPSC survival up: increases survival of single human iPS cells; survival enhancement, % at 20 µM; 360,000 compounds, 0.044% hits; hiPSC single-cell survival, ATPlite luminescence; 100% = ROCK inhibitor wells, 0% = DMSO; AID 602274; in the data active means survival enhancement above about 18%;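 further: cells exposed to compounds for 16 hours before the ATP read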
PfG6PD inh: PfG6PD (Plasmodium falciparum) enzyme inhibition; inhibition, % at 20 µM; 350,000 compounds, 0.78% hits; PfGluPho enzyme, NADPH resazurin-diaphorase fluorescence; AID 504690;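 active means inhibition reaching at least a set limit at 20 µM in the primary screen, cut at about 59% in these data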
HKDC1 inh: HKDC1 (human) hexokinase inhibition; Q2TB90; recombinant HKDC1, G6PDH/diaphorase resazurin coupled fluorescence; inhibition, % at 20 µM; 340,000 compounds, 0.16% hits; AID 493160;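 active means inhibition above about 35% when tested at 20 µM, limit read from the data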
Target sequence (Q2TB90 whole entry, looked up): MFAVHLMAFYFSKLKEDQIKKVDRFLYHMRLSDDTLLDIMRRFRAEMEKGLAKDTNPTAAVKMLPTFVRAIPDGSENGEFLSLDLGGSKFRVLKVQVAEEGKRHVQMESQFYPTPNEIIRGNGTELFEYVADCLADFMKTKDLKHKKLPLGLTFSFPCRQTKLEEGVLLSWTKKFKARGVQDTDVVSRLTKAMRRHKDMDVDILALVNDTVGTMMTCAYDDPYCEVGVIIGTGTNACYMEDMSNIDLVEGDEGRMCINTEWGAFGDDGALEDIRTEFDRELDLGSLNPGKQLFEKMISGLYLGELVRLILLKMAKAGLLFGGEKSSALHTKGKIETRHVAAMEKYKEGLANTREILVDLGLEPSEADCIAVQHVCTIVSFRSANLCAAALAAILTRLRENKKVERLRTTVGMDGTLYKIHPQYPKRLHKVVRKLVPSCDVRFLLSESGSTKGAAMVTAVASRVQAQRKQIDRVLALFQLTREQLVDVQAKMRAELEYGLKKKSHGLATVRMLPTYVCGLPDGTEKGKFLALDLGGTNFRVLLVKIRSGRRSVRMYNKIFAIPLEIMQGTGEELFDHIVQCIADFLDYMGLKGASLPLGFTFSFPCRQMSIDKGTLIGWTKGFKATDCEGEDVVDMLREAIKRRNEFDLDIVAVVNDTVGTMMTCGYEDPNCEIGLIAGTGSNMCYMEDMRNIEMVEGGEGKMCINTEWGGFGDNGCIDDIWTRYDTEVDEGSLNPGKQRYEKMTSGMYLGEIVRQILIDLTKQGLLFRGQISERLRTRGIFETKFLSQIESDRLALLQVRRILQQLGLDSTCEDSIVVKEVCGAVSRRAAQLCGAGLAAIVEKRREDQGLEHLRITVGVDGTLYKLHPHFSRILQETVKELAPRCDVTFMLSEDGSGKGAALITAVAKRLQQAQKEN
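Assay system – recombinant HKDC1 (HK5) hexokinase enzyme, produced in-house · Input – HKDC1 at 5 µg/mL · Reagent – glucose plus 1 mM ATP as hexokinase substrates · Timing – 90 min reaction incubation at room temperature, dark · Measured by – G6PDH/diaphorase-coupled fluorescence, 1 mM NADP, 100 µM resazurin, 525/613 nm · Benchmarks – DMSO-enzyme wells negative, buffer-substituted wells positive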
APOBEC3G inh: APOBEC3G (human) deaminase inhibition. inhibition, % at 20 µM. 330,000 compounds, 0.28% hits. Q9HC16. recombinant A3G, ssDNA deamination FAM/TAMRA fluorescence. AID 493012;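 active means inhibition of at least 40% at 20 µM, with no more than 30% in the related APOBEC3A deaminase screen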
APOBEC3A confirm: APOBEC3A (human) deaminase inhibition, confirmed. shares compounds with A3A deaminase. recombinant A3A, ssDNA deaminase UDG fluorescence assay. inhibition, % at 20 µM. 1,400 compounds, 63% hits. AID 493151;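 active means inhibition reaching a set limit, 80% of the first screen's cutoff, at 20 µM in any replicate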
UDG A3A counter: UDG inhibition in APOBEC3A counter-screen. shares compounds with A3A deaminase. UDG counterscreen, FAM/TAMRA uracil oligo fluorescence. inhibition, % at 20 µM. 1,000 tested, under 10 active. AID 504714; call rule not given here
Numbers stand for hits. Rows were chosen to be rich in hits. Some 1.4% of all compounds tested hit in one or more screens of this group.

CC(C)Cc1nnc(NC(=O)CCC(=O)Nc2ccccc2)s1 was read as A3A deaminase inactive, iPSC survival up inactive, PfG6PD inh inactive, HKDC1 inh inactive and APOBEC3G inh inactive.
COc1cccc(NC(=O)c2ccc[n+](C)c2)c1 was read as A3A deaminase 76.5, iPSC survival up inactive, PfG6PD inh inactive, HKDC1 inh inactive, APOBEC3G inh inactive, APOBEC3A confirm 75.4 and UDG A3A counter inactive.
`CC(=O)C(Cc1cccc(F)c1)(Cc1cccc(F)c1)C(C)=O` gave A3A deaminase inactive, iPSC survival up inactive, PfG6PD inh inactive, HKDC1 inh inactive and APOBEC3G inh inactive.
For COc1cc2c(C#N)c(N3CCCC3)nc(N)c2c(N)n1 the results were A3A deaminase inactive, iPSC survival up inactive, PfG6PD inh inactive, HKDC1 inh inactive and APOBEC3G inh inactive.
For CCOc1ccccc1NC(=S)N1CCN(c2ccc(OC)cc2)CC1 the results were A3A deaminase 83, iPSC survival up inactive, PfG6PD inh inactive, HKDC1 inh inactive, APOBEC3G inh inactive, APOBEC3A confirm inactive and UDG A3A counter inactive.
Cc1ccc(-c2n[nH]c(=S)n2/N=C/c2cccs2)cc1 was read as A3A deaminase inactive, iPSC survival up inactive, PfG6PD inh inactive, HKDC1 inh inactive and APOBEC3G inh inactive.
`CC1(C)c2ssc(=S)c2-c2ccccc2N1C(=O)c1ccco1` gave A3A deaminase inactive, iPSC survival up inactive, PfG6PD inh inactive, HKDC1 inh inactive and APOBEC3G inh inactive.
`COc1cccc(C(=O)NCCS(=O)(=O)N(C)Cc2ccccc2)c1` gave A3A deaminase inactive, iPSC survival up inactive, PfG6PD inh inactive, HKDC1 inh inactive and APOBEC3G inh inactive.
COc1cccc(CNC(=O)CN2C(=O)c3ccccc3S2(=O)=O)c1 was read as A3A deaminase inactive, iPSC survival up inactive, PfG6PD inh inactive, HKDC1 inh inactive and APOBEC3G inh inactive.
O=[N+]([O-])c1ccccc1/C=N/NC1=NCCN1 was read as A3A deaminase 50, iPSC survival up inactive, PfG6PD inh inactive, HKDC1 inh inactive, APOBEC3G inh inactive, APOBEC3A confirm 64 and UDG A3A counter inactive.
CCOCc1cnc(C)nc1NCC(=O)c1c(C)[nH]c2cc(C)ccc12 was read as A3A deaminase 56, iPSC survival up inactive, PfG6PD inh inactive, HKDC1 inh inactive, APOBEC3G inh inactive, APOBEC3A confirm 64 and UDG A3A counter inactive.
COc1ccc(C2=[N+](C)CCn3cccc32)c(OC)c1 was read as A3A deaminase 63, iPSC survival up inactive, PfG6PD inh inactive, HKDC1 inh inactive, APOBEC3G inh inactive, APOBEC3A confirm 73 and UDG A3A counter inactive.
Screening CCN(CC(=O)Nc1ccc(NC(C)=O)cc1)C(=O)c1ccc(NC2CC2)c([N+](=O)[O-])c1 returned A3A deaminase 52, iPSC survival up inactive, PfG6PD inh inactive, HKDC1 inh inactive, APOBEC3G inh inactive and APOBEC3A confirm inactive.
`COCCNc1nc(Oc2cncc(Cl)c2)c2sccc2n1` gave iPSC survival up inactive.
For O=c1c2cc(N3CCOCC3)ccc2[nH]c(=S)n1Cc1ccc(Cl)cc1 the results were A3A deaminase inactive, iPSC survival up inactive, PfG6PD inh inactive, HKDC1 inh inactive and APOBEC3G inh inactive.
Screening Nn1c(SCC(=O)Nc2ccc3c(c2)OCCO3)nnc1C(F)(F)F returned A3A deaminase 61, iPSC survival up inactive, PfG6PD inh inactive, HKDC1 inh inactive, APOBEC3G inh inactive and APOBEC3A confirm inactive.
`Cc1ccc(S(=O)(=O)N(CCC(=O)N2CCOCC2)c2ccccc2)cc1` gave A3A deaminase 62, iPSC survival up inactive, PfG6PD inh inactive, HKDC1 inh inactive, APOBEC3G inh inactive and APOBEC3A confirm inactive.
Screening CN1C(=O)N(C)C2(c3ccccc3)NC(=O)NC12c1ccccc1 (stereo not drawn) returned A3A deaminase inactive, iPSC survival up inactive, PfG6PD inh inactive, HKDC1 inh inactive and APOBEC3G inh inactive.
O=C(O)c1cc(O)c2c(c1)C(=O)c1cc(O)cc(O)c1C2=O was read as A3A deaminase 67.3, iPSC survival up inactive, PfG6PD inh inactive, HKDC1 inh inactive, APOBEC3G inh inactive, APOBEC3A confirm 59.0 and UDG A3A counter inactive.
CCOC(=O)C1(C)CCCN1C(=O)c1ccc(OC)cc1 (stereo not drawn) was read as iPSC survival up inactive.
`COc1ccc(OC)c(N2C(=NC(=O)C3CCCCC3)SC3CS(=O)(=O)CC32)c1` (stereo not drawn) gave A3A deaminase inactive, iPSC survival up inactive, PfG6PD inh inactive, HKDC1 inh inactive and APOBEC3G inh inactive.
Screening CC(Nc1ccc(F)cc1)=[N+](C)CCNS(=O)(=O)c1ccc(Cl)cc1 returned A3A deaminase 55, iPSC survival up inactive, PfG6PD inh inactive, HKDC1 inh inactive, APOBEC3G inh inactive and APOBEC3A confirm inactive.
COC(=O)CCC(=O)OC1(C)C(=O)C=C2C=C(C3CC3)N(C3CCCCC3)C=C2C1=O (stereo not drawn) was read as A3A deaminase 48, iPSC survival up inactive, PfG6PD inh inactive, HKDC1 inh inactive, APOBEC3G inh inactive, APOBEC3A confirm inactive and UDG A3A counter inactive.
`CCC(=O)Nc1ccc(-c2nnc(SCC(=O)Nc3nccs3)n2C)cc1` gave A3A deaminase 53, iPSC survival up inactive, PfG6PD inh inactive, HKDC1 inh inactive, APOBEC3G inh inactive and APOBEC3A confirm inactive.
For COc1ccccc1NC(=O)c1cc2c(CO)cnc(C)c2oc1=Nc1cccc(C(N)=O)c1 the results were A3A deaminase inactive, iPSC survival up inactive, PfG6PD inh inactive, HKDC1 inh inactive and APOBEC3G inh inactive.
CCn1c(SCC(=O)N/N=C/C=C\c2ccco2)nc2ccccc21 was read as A3A deaminase inactive, iPSC survival up inactive, PfG6PD inh inactive, HKDC1 inh inactive and APOBEC3G inh inactive.
`Cc1cc(=O)n2[nH]c(SCc3ccccc3)nc2n1` gave A3A deaminase inactive, iPSC survival up inactive, PfG6PD inh inactive, HKDC1 inh inactive and APOBEC3G inh inactive.
Screening CC(=O)c1cn(Cc2ccccc2)c(=O)[nH]c1=O returned A3A deaminase inactive, iPSC survival up inactive, PfG6PD inh inactive, HKDC1 inh inactive and APOBEC3G inh inactive.
For O=C(O)c1ccc(COc2ccc(/C=N/NC(=O)c3cccs3)cc2)cc1 the results were A3A deaminase 51.3, iPSC survival up inactive, PfG6PD inh inactive, HKDC1 inh inactive, APOBEC3G inh inactive and APOBEC3A confirm inactive.
`S=c1[nH]nc(CSc2nc3ccccc3s2)n1Cc1ccccc1` gave A3A deaminase inactive, iPSC survival up inactive, PfG6PD inh inactive, HKDC1 inh inactive and APOBEC3G inh inactive.
